For series [1], the species on record is Rattus norvegicus. Put plainly: Inhibition of Na+ channel in rat embryonic cortical neurons assessed as hyperpolarizing shift of current at 10 uM by whole-cell voltage clamp assay.
The species entered for series [2] is Rattus norvegicus. Put plainly: Induction of voltage-dependent Na+ channel activation in rat embryonic cortical neurons at 10 uM by whole-cell voltage clamp assay (reference value: - 39 +/- 7.8 mV).
Series [3] is filed under the species Rattus norvegicus. Put plainly: Induction of voltage-dependent Na+ channel fast inactivation in rat embryonic cortical neurons at 10 uM by whole-cell voltage clamp assay (reference value: - 51.1 +/- 1.4 mV).
Series [4] is filed under the species Rattus norvegicus. Put plainly: Activity at Na+ channel in rat embryonic cortical neurons assessed as effect on total macroscopic sodium current at 10 uM by whole-cell voltage clamp assay.
A short description of series [5]: Cytotoxicity against rat embryonic cortical neurons assessed as loss of membrane integrity at 20 uM. Particulars: cortical neurone.
For series [6], the system named is Mus musculus. Briefly: Anticonvulsant activity in corneally kindled mouse assessed as protection against seizure at 20 mg/kg, ip. The class given is functional, organism-based. Further details: dose 20 mg/kg. A digest of the protocol:
(§1)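 Corneally kindled mouse seizure model with ip dosing. Protection was scored in 4 animals, and the average seizure score was recorded.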

Series [7] has as its system Rattus norvegicus. Briefly: Anticonvulsant activity in po dosed albino Sprague-Dawley rat assessed as protection against maximal electroshock-induced seizures measured at 1 hr. The class given is functional. The gist of the method: (§2)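 Screened under the NINDS ASP in male albino Carworth Farms No. 1 mice (ip) or male albino Sprague-Dawley rats (ip or po), using MES, 6 Hz (32 mA) and subcutaneous pentylenetetrazol seizure tests. Initial qualitative tests used preset doses (e.g., 30, 50, 100 mg/kg). ED50 values with 95% confidence intervals came from dose–response data collected at the time of peak effect.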
(In general: Protection in the maximal electroshock model is a classic sign of anticonvulsant action.)

Series [8] relates to Rattus norvegicus. Put plainly: Anticonvulsant activity in ip dosed albino Sprague-Dawley rat assessed as protection against maximal electroshock-induced seizures measured at 0.5 hrs. The format is functional. The gist of the method:
as §2

The subject of series [9] is Mus musculus. Briefly: Anticonvulsant activity in albino CF-1 mouse assessed as protection against maximal electroshock-induced seizures at 100 mg/kg, ip. The format is functional, organism-based. More on the design: dose 100 mg/kg. A digest of the protocol: as §2
Series [10] has as its system Mus musculus. Briefly: Anticonvulsant activity in ip dosed albino CF-1 mouse assessed as protection against maximal electroshock-induced seizures measured at 0.25 to 0.5 hrs. The class given is functional. Particulars: albino CF-1, ip. A digest of the protocol:
as §2

The subject of series [11] is Mus musculus. Briefly: Anticonvulsant activity in ip dosed albino CF-1 mouse assessed as protection against maximal electroshock-induced seizures measured at 0.5 to 2 hrs. Particulars: albino CF-1, ip. The format is functional. A digest of the protocol:
as §2

For series [12], the system named is Mus musculus. Put plainly: Anticonvulsant activity in corneally kindled mouse assessed as protection against seizure at 28 mg/kg, ip. Further details: dose 28 mg/kg. The class given is functional, organism-based. A digest of the protocol: as §1
Series [13] relates to Rattus norvegicus. Briefly: Anticonvulsant activity in ip dosed albino Sprague-Dawley rat assessed as protection against maximal electroshock-induced seizures measured at 0.25 to 0.5 hrs. The format is functional. The gist of the method:
as §2

Series [14] deals with Mus musculus. Put plainly: Anticonvulsant activity in ip dosed albino CF-1 mouse assessed as protection against subcutaneous metrazol-induced seizure measured at 0.5 hrs. The class given is functional. Particulars: albino CF-1, 0.5 h. A digest of the protocol:
as §2

Active and inactive are the calls of the source. The rule behind the calls is not given here.

By ED50 is commonly meant the dose that gives a 50% effect, or the effect in half of the subjects.

With `Cl.NCc1ccc(OCc2ccccc2OC(F)(F)F)cc1`, the Activity in the series listed under Rattus norvegicus [1] is 15.3 mV; in series [5] it was “Toxic”. Also, the V1/2 was -35.3 mV in the series listed under Rattus norvegicus [2] and -66.4 mV in the series filed under Rattus norvegicus [3]. Besides, the result in the series listed under Rattus norvegicus [4] was inactive. In the series on Mus musculus [6], the result was Active. In addition, the figures for the ED50 in the series with Rattus norvegicus [7] and in the series with Rattus norvegicus [8] were 30 mg/kg and 18 mg/kg, respectively.

Regarding `Cl.NCc1ccc(OCc2cccc(F)c2)cc1`, the outcome in the series on Mus musculus [9] was Active. The ED50 in the series with Mus musculus [10] was < 100 mg/kg.

For the molecule `Cl.NCc1ccc(OCc2ccccc2)cc1`, the median effective dose (ED50) in the series on Mus musculus [11] was > 100 mg/kg.

For `Cl.NCc1ccc(OCc2cccc(OC(F)(F)F)c2)cc1`, the result in the series on Mus musculus [12] was Active. Also, the ED50 in the series with Rattus norvegicus [13] is < 30 mg/kg; in the series with Mus musculus [14], > 170 mg/kg.

These data come from ChEMBL document CHEMBL3091364, “Benzyloxybenzylammonium chlorides: Simple amine salts that display anticonvulsant activity” (Bioorg Med Chem, 2013).
